Active and inactive are the calls of the source. No cut-off for these calls is given here.
What was measured:
Trypanosoma cruzi [1] = assay: Antitrypanosomal activity against Trypanosoma cruzi CL Brener trypomastigotes infected in Vero cells assessed as parasite lysis at 25 uM after 19 hrs relative to untreated control; format: functional
How it was run: (§1)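 Cell-culture trypomastigotes released from infected Vero cells (37 °C, 5% CO2, 5–7 days), collected by centrifugation and allowed 4 h at 37 °C to swim off. Supernatant parasites exposed to 10.0–50.0 μM for 2–26 h; lysis counted in a Neubauer chamber relative to untreated parasites; three independent experiments.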

Trypanosoma cruzi [2] = assay: Antitrypanosomal activity against Trypanosoma cruzi CL Brener trypomastigotes infected in Vero cells assessed as parasite lysis at 50 uM after 2 hrs relative to untreated control; format: functional; how it was run: as §1
Trypanosoma cruzi [3] = assay: Antitrypanosomal activity against Trypanosoma cruzi CL Brener trypomastigotes infected in Vero cells assessed as parasite lysis at 50 uM after 19 hrs relative to untreated control; format: functional; how it was run: as §1
Trypanosoma cruzi [4] = assay: Antitrypanosomal activity against Trypanosoma cruzi CL Brener epimastigotes after 5 days by MTT assay; format: functional; settings: 120 h, read-out: ID50
How it was run: (§2)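 Epimastigotes (T. cruzi strains, BHI-Tryptose + 5% FBS, 28 °C) or L. braziliensis LTB300 promastigotes (axenic RPMI + 5% FBS, 28 °C) from exponential culture in 24-well plates; compounds from DMSO stock added for 5 days. Washed in PBS, 0.4 mg/mL MTT at 37 °C for 3 h, formazan dissolved in DMSO, OD595 read. Triplicate per concentration, six growth controls; 1.0–50.0 μM dose-response, ID50 = concentration reducing absorbance ratio to 50%; three independent experiments.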

Trypanosoma cruzi [5] = assay: Antitrypanosomal activity against Trypanosoma cruzi Y epimastigotes after 5 days by MTT assay; format: functional; settings: 120 h, read-out: ID50; how it was run: as §2
Leishmania braziliensis = assay: Antiparasitic activity against Leishmania braziliensis MHOM/BR/00/LTB300 after 5 days by MTT assay; format: functional; settings: MHOM/BR/00/LTB300, 120 h, read-out: ID50; how it was run: as §2
Trypanosoma cruzi [6] = assay: Antitrypanosomal activity against Trypanosoma cruzi Colombiana assessed as parasitic cytotoxicity at 25 uM after 5 days by MTT assay; format: functional
How it was run: (§3)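 Single 25 μM dose for 5 days on exponential-phase epimastigotes in BHI-Tryptose + 5% FBS, 24-well plates; MTT 0.4 mg/mL, 3 h at 37 °C after PBS wash, formazan in DMSO, OD595. PCyt = [[…] (ODd − ODdm)/(ODc − ODcm)] × 100 with medium-only blanks, compound-in-medium blanks and growth controls; three independent experiments.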

Trypanosoma cruzi [7] = assay: Reduction of end products excretion levels in Trypanosoma cruzi Y epimastigotes after 2 days by [1H]NMR method; format: functional, organism-based
How it was run: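 Y-strain epimastigotes treated 2 days with 5 μM compound; culture centrifuged 1500 g, 10 min, 4 °C, parasite-free supernatant stored at −20 °C. Supernatant plus DMF internal standard and D2O run by 1H NMR with water suppression; metabolite peaks confirmed by spiking and standards, compared to untreated and parasite-free medium.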

Trypanosoma cruzi [8] = assay: Antitrypanosomal activity against Trypanosoma cruzi CL Brener epimastigotes assessed as parasitic cytotoxicity at 25 uM after 5 days by MTT assay; format: functional; how it was run: as §3
Trypanosoma cruzi [9] = assay: Antitrypanosomal activity against Trypanosoma cruzi Tulahuen 2 epimastigotes assessed as inhibition of parasite growth after 5 days; format: functional; settings: Trypanosoma cruzi, Tulahuen 2, 120 h; read-out: ID50 (the source's name)
How it was run: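 Stationary-phase (10-day) Tulahuen 2 epimastigotes inoculated at 1×10^6 cells/mL in BHI-Tryptose + 5% FBS, 28 °C, drug added from DMSO stock (final DMSO ≤0.4%; control 0.4% DMSO). Growth followed as A600; inhibition from day-5 vs day-0 absorbance relative to control. ID50 = concentration reducing absorbance ratio to 50%; three independent experiments.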

Trypanosoma cruzi [10] = assay: Antitrypanosomal activity against Trypanosoma cruzi CL Brener trypomastigotes infected in Vero cells assessed as parasite lysis at 5 uM after 22 hrs relative to untreated control; format: functional
Trypanosoma cruzi [11] = assay: Antitrypanosomal activity against Trypanosoma cruzi CL Brener trypomastigotes infected in Vero cells assessed as parasite lysis at 10 uM after 2 hrs relative to untreated control; format: functional; how it was run: as §1
Trypanosoma cruzi [12] = assay: Antitrypanosomal activity against Trypanosoma cruzi CL Brener trypomastigotes infected in Vero cells assessed as parasite lysis at 10 uM after 3 hrs relative to untreated control; format: functional; how it was run: as §1
Trypanosoma cruzi [13] = assay: Antitrypanosomal activity against Trypanosoma cruzi CL Brener trypomastigotes infected in Vero cells assessed as parasite lysis at 10 uM after 22 hrs relative to untreated control; format: functional; how it was run: as §1
Trypanosoma cruzi [14] = assay: Antitrypanosomal activity against Trypanosoma cruzi CL Brener trypomastigotes infected in Vero cells assessed as parasite lysis at 10 uM after 26 hrs relative to untreated control; format: functional; how it was run: as §1

IC50 (Trypanosoma cruzi [4]): 8.5 µM
IC50 (Trypanosoma cruzi [5]): 6 µM
IC50 (Trypanosoma cruzi [9]): 3.4 µM
Compound: CC1(C)[N+]([O-])=c2ccc(/C=C/c3ccccc3)cc2=[N+]1[O-]
Activity (Trypanosoma cruzi [1]): 64%
Activity (Trypanosoma cruzi [2]): 32%
Activity (Trypanosoma cruzi [3]): 100%
IC50 (Leishmania braziliensis): 3.5 µM
Activity (Trypanosoma cruzi [6]): 92.3%
Activity (Trypanosoma cruzi [7]): Active
Activity (Trypanosoma cruzi [8]): 78.4%
Activity (Trypanosoma cruzi [10]): 31%
Activity (Trypanosoma cruzi [11]): 3%
Activity (Trypanosoma cruzi [12]): 32%
Activity (Trypanosoma cruzi [13]): 84%
Activity (Trypanosoma cruzi [14]): 100%

From ChEMBL document CHEMBL1155286, “Second generation of 2H-benzimidazole 1,3-dioxide derivatives as anti-trypanosomatid agents: synthesis, biological evaluation, and mode of action studies” (Eur J Med Chem, 2009)
